Measured values from article PMC3009390 (Chemical biology & drug design, 2010).

Key:
[1] = system: CD58 protein on Caco-2 cells; experiment: Fluorescence microscopy of binding to Caco-2 cells; assay type: cell-based, human; conditions: fixed Caco-2 cells, about 2 h incubation, magnification 20×
RA = conditions: ref [41]; cited from earlier work
CD58 protein = experiment: 1D NMR titration: binding of peptides to CD58 protein; conditions: pH 7.0, 90% H2O/10% D2O, 291 K, 700 MHz, protein:peptide 1:80
How it was run: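 Recombinant CD58 extracellular domain was titrated in 10 µL aliquots into an NMR tube holding the test peptide. A 1D spectrum was recorded at each protein:peptide ratio from 1:1000 to 1:80 on a 700 MHz instrument at 291 K. Sample pH was set to 7.0 with NaOD in D2O. A control peptide was run the same way.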

**Q.** With `O=C1OC2(c3ccc(O)cc3Oc3cc(O)ccc32)c2ccc(N=C=S)cc21` [FITC, Fluoresceineisothiocyanate] as the compound, how does the “binding observed by fluorescence microscopy” value [1] read?
**A.** Its value is “non-specific binding of FITC was observed”.

**Q.** With QYMRADEADSTLR [CII-3] as the compound, how does the RA suppression activity (RA) read?
**A.** The RA suppression activity was “does not exhibit any RA suppression activity”.

**Q.** With KGKTDAISVKAI-NH2 [control peptide] as the compound, how does the “binding to CD58 protein by 1D NMR” value (CD58 protein) read?
**A.** The value was “does not bind to protein CD58”.

**Q.** What about the “change of peptide 1D NMR amide resonances on adding CD58” value (CD58 protein) of the same compound?
**A.** The value was “no indication of amide resonances”.
